Results on 9 molecules are retold here after ChEMBL document CHEMBL1153148, “Addressing species specific metabolism and solubility issues in a quinoline series of oral PDE4 inhibitors” (Bioorg Med Chem Lett, 2010).

In brackets after ≈: the same amount, converted by molar mass.

One series relates to Blood. Description: Inhibition of LPS-induced TNFalpha production in human whole blood. The class given is functional, tissue-based.
Series [1] in a line: Aqueous solubility of the compound. The class given is physicochemical.
Series [2] has as its target 3',5'-cyclic-AMP phosphodiesterase 4B (Homo sapiens, UniProt Q07343). The experiment in a line: Inhibition of PDE4B catalytic domain by scintillation proximity assay. The gist of the method:
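PDE4B catalytic activity inhibition measured by scintillation proximity assay; pIC50 reported as mean of two determinations.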
A general note: Scintillation proximity formats need no separation of bound from free tracer.

A short description of series [3]: Oral bioavailability in rat. Particulars: in vivo. The class given is ADME, organism-based.
A short description of series [4]: Half life in cynomolgus monkey. It is filed as ADME, organism-based, Macaca fascicularis. The settings on record: in vivo. The gist of the method: (§1)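 Cynomolgus monkey pharmacokinetics after oral dosing as a solution in 10% DMSO, 15% PEG400, 75% water; a second arm used suspension dosing of particle-size-reduced material in 1% methyl cellulose. Values are means of three experiments.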

The nature of series [5]: Oral bioavailability in cynomolgus monkey. It is filed as ADME, organism-based, Macaca fascicularis. The settings on record: in vivo. In outline: as §1
Series [6] is described as follows: Clearance in cynomolgus monkey plasma. It is filed as ADME, organism-based, Macaca fascicularis. The gist of the method:
as §1

The nature of series [7]: Selectivity for PDE4B over PDE6.
Series [8] in a line: Selectivity for PDE4B over PDE3.
The nature of series [9]: Selectivity for PDE4B over PDE7.
Series [10] is described as follows: Selectivity for PDE4B over PDE5.
A short description of series [11]: Selectivity for PDE4B over PDE1.
The nature of series [12]: Selectivity for PDE4B over PDE2.

Sequence of 3',5'-cyclic-AMP phosphodiesterase 4B (Q07343 whole entry, the tested form may be a part): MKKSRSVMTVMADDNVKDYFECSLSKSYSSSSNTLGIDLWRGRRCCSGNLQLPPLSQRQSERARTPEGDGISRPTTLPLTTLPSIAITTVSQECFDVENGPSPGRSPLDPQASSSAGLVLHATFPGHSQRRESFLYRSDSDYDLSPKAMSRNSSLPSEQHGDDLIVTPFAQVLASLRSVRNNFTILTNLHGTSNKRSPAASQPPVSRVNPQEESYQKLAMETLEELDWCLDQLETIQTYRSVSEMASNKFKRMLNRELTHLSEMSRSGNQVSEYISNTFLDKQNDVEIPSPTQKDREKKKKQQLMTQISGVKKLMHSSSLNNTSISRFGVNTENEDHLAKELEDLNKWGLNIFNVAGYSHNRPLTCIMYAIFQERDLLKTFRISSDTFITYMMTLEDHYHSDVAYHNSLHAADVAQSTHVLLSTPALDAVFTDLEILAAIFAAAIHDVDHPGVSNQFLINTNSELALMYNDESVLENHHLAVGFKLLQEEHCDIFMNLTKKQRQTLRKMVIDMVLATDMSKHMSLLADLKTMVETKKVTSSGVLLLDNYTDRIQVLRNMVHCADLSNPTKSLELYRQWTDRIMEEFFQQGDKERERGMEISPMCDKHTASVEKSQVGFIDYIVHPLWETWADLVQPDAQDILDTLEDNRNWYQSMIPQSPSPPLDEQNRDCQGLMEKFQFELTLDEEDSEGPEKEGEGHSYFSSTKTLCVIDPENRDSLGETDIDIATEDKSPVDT

`CC(C)(C)S(=O)(=O)c1ccc2c(c1)C(Nc1cncc(F)c1)=C(C(N)=O)NN2`: the IC50 is 12.6 nM in the series with Blood and 0.501 nM in series [2]. This molecule also had a solubility in series [1] of 1 µg/mL (≈ 2.47 µM). The bioavailability in series [3] is 57%.
`Cc1cc(S(C)(=O)=O)cc2c(Nc3cccc(C#N)c3)c(C(N)=O)c(=O)[nH]c12`: the IC50 in the series on Blood is 25.1 nM; in series [2], 1 nM. Moreover, the half-life in [4] is 4.2 h. The molecule further had a bioavailability in [5] of 52%. The same molecule displayed a clearance in series [6] of 5.9 mL/min/kg.
With `Cc1cc(S(C)(=O)=O)cc2c1NNC(C(N)=O)=C2Nc1cccc(C#N)c1`, the Selectivity ratio in series [7], in [8], in [9], in series [10], in [11] and in [12] was > 100 throughout. Moreover, the IC50 is 2.51 nM in the series with Blood and < 1 nM in series [2]. In addition, in [4], the half-life was 7.2 h. The concentration in solution in series [1] (solubility) was 1 µg/mL (≈ 2.61 µM). For the same molecule, the bioavailability was 64% in series [5] and 17% in series [3]. This molecule also yielded a clearance in [6] of 1.6 mL/min/kg.
In the case of `Cc1cc(S(C)(=O)=O)cc2c1NNC(C(N)=O)=C2Nc1cncc(Cl)c1`, the IC50 with Blood is 1.58 nM; in series [2] it was 0.0794 nM. Also, in series [1], the solubility was 12 µg/mL (≈ 30.5 µM). In series [3], this molecule registered a bioavailability of 50%.
In turn, `Cc1cc(S(C)(=O)=O)cc2c(Nc3cccc(C#N)c3)c(C(N)=O)cnc12` gave a half-inhibitory concentration (IC50) in the series on Blood of 12.6 nM. The molecule also showed a half-life in series [4] of 0.8 h. This molecule also yielded a solubility in [1] of 1 µg/mL (≈ 2.63 µM). For the same molecule, the bioavailability in series [5] amounted to 33%. In [6], the clearance turned out to be 82 mL/min/kg.
Regarding `CCn1nccc1NC1=C(C(N)=O)NNc2c(C)cc(S(=O)(=O)CC)cc21`, the IC50 in the series on Blood is 10 nM; in [2], 0.316 nM. In [3], this molecule yielded a bioavailability of 41%.
With `Cc1cc(S(C)(=O)=O)cc2c1NNC(C(N)=O)=C2Nc1cncc(F)c1`, the half-maximal inhibitory concentration (IC50) in the series on Blood is 5.01 nM; in series [2], < 0.501 nM. Besides, the concentration in solution in [1] (solubility) was 37 µg/mL (≈ 98 µM). In addition, the bioavailability in series [3] was found to be 34%.
As to `CS(=O)(=O)c1cc(F)c2c(c1)C(Nc1cncc(F)c1)=C(C(N)=O)NN2`, the figures for the IC50 (in the series on Blood; in [2]) were 158 nM and 0.631 nM, respectively.
Consider `CS(=O)(=O)c1ccc2c(c1)C(Nc1cncc(Cl)c1)=C(C(N)=O)NN2`, for which the IC50 in the series on Blood is 31.6 nM; in series [2] it was 0.794 nM. In addition, in series [1], the concentration in solution (solubility) came to 7 µg/mL (≈ 18.4 µM). Moreover, the bioavailability in series [3] was 66%.

As a reminder, the IC50 is the concentration at which inhibition is half-maximal. The term solubility denotes the concentration that dissolves in the medium under given conditions. One may read the bioavailability as dose-corrected exposure relative to a reference, in per cent. In general, half-life refers to the time in which the quantity being followed falls by half. As usually defined, the clearance is a measure of how efficiently the substance is removed, as volume per time.
